Assay outcomes as filed in PubChem.
Kir21 inh: Kir2.1 (mouse) channel inhibition. P35561. HEK293-Kir2.1, FluxOR thallium flux fluorescence; stronger effect = lower value. B-score at 10 µM. 310,000 tested, 0.85% active. AID 1672;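 active means fluorescence ratio B-score at or below minus 3 SD of library scores, with starting-brightness B-score within 2 SD, cut at about -4.2 in these data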;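 further: channel flux triggered by added potassium and thallium sulfate stimulus; B-score of peak minus minimum fluorescence over baseline after thallium stimulus; more negative B-score means stronger Kir2.1 block with less thallium influx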
KCNK9 inh: inhibitors of human KCNK9 two-pore domain potassium channel | 310,000 tested, 1.2% active | AID 488922 | HEK293 KCNK9, FluxOR thallium flux fluorescence; stronger effect = lower value | B-score at 10 µM | Q9NPC2;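 active means ratio B-score over 3 SD below the library mean, with starting fluorescence within 5 SD of its mean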;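 further: negative B-score means less thallium flux so channel inhibition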
KCNQ1 act: potentiates or activates the human KCNQ1 potassium channel; P51787; CHO-K1 KCNQ1, thallium flux FluxOR fluorescence; stronger effect = higher value; B-score at 10 µM; 310,000 tested, 0.35% active; AID 2648;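 active means fluorescence ratio B-score, a plate-corrected score, at least three library SD, with initial intensity B-score within 5 SD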
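Assay system: CHO-K1 cells stably expressing KCNQ1; Medium: assay buffer with matched DMSO; Also added: K+/Tl+ depolarizing stimulus; Dosing: single dose; Timing: dye 90 min, compound 20 min, room temperature; Measured by: kinetic FluxOR thallium fluorescence, 10-s 1-Hz baseline, 110-s post-stimulus read; Read-out: peak-minus-minimum fluorescence over initial fluorescence, negative-control normalized, B-scored.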
hERG rescue: shields human hERG channel from block by proarrhythmic agents. Q12809. CHO-hERG, FluxOR thallium flux, dofetilide IC70 present. activation (rescue from dofetilide block), less the hit threshold, % at 10 µM. 310,000 tested, 0.51% active. AID 1511;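 active means activation above the mean of controls blocked by dofetilide plus 5 SD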;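 further: thallium influx through hERG after potassium depolarization seen as dye fluorescence rise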
Target sequence (Q12809 whole entry, looked up): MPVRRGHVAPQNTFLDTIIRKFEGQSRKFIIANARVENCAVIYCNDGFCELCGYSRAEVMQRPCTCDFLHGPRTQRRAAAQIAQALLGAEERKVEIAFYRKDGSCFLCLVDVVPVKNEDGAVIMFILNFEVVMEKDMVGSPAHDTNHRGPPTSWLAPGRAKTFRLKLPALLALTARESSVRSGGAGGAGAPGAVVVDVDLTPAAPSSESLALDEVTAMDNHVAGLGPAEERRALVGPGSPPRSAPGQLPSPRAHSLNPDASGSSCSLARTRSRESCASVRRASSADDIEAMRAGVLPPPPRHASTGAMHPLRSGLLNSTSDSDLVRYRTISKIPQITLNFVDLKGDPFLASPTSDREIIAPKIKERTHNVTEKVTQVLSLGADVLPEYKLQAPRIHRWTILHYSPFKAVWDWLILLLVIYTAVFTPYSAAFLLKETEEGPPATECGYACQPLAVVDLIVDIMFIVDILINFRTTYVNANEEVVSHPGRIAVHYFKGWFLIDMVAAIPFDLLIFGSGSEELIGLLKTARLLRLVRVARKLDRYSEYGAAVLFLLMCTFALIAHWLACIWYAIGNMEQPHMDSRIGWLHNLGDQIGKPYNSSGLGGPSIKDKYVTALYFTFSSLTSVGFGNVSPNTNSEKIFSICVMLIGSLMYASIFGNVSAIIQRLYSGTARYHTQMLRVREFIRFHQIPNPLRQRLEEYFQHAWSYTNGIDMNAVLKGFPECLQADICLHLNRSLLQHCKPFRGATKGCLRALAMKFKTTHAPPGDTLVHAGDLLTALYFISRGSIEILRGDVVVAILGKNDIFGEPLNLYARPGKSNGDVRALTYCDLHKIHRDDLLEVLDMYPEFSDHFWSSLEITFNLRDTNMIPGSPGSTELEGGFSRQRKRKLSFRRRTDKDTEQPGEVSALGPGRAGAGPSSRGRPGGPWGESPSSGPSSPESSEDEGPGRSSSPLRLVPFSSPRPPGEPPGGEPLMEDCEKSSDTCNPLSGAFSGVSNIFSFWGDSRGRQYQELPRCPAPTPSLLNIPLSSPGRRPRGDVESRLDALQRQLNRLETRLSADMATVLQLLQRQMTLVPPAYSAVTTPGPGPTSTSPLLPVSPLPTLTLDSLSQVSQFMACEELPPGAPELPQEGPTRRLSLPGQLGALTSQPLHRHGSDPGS
KCNQ1 block: human KCNQ1 channel inhibition; P51787; CHO-K1 KCNQ1, FluxOR thallium flux fluorescence; stronger effect = higher value; B-score at 10 µM; 310,000 tested, 1.3% active;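 active means compounds whose thallium flux B-score, printed positive for inhibition, exceeds three library SD while starting fluorescence stays within three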;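 further: channel opened by potassium depolarization with thallium stimulus after 20 min compound exposure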
KCNK3 block: human KCNK3 channel inhibition, primary screen | O14649 | CHO-KCNK3 thallium flux, FluxOR fluorescence; stronger effect = lower value | B-score at 10 µM | 340,000 tested, 0.84% active | AID 602410;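 active means B-score under library mean minus 4 SD, starting fluorescence ratio at most library mean plus 5 SD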;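 further: more negative B-score means stronger inhibition of thallium flux through KCNK3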
KCNQ1 block val: reconfirmed blocker of the human KCNQ1 potassium channel. shares compounds with KCNQ1 block. KCNQ1 cell line, FluxOR thallium flux fluorescence. inhibition, % at 10 µM. 1,600 tested, 93% active. AID 588353;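 active means primary screen active, with duplicate mean exceeding buffer control mean plus 3 SD of buffer wells, cut at about 28% in these data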
CHO Tl flux: KCNQ1 inhibitor counter-screen hit in parental CHO cells. shares compounds with KCNQ1 block. parental CHO-K1, FluxOR thallium flux fluorescence ratio; stronger effect = lower value; zero means no signal rise above baseline. fluorescence ratio (Tl flux) at 10 µM. 1,600 tested, 21% active. AID 588366;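 active means mean of duplicate thallium-flux fluorescence ratios in parental host cells more than 5 SD below the buffer control mean, cut at about 0.38 in these data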;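 further: ratio is peak minus minimum fluorescence divided by baseline fluorescence; actives read low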
KCNQ1 ephys val: blocks human KCNQ1 current in automated patch clamp | AID 624120 | calls only at 10 µM | 490 tested, 20% active | KCNQ1-CHO cells | shares compounds with KCNQ1 block;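 active means KCNQ1 current drop exceeding 3 SD of negative control wells, seen in both duplicate runs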;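 further: steady state current during a 2 s step from -80 to +40 mV; negative values mean current inhibition and positive values mean potentiation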
KCNQ2 spec: selectivity of KCNQ1 inhibitors: inhibition of rat KCNQ2 channel | shares compounds with KCNQ1 block | KCNQ2 cells, FluxOR thallium flux fluorescence | inhibition, % at 10 µM | 1,600 tested, 71% active;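 active means mean percent inhibition of the KCNQ2 thallium signal more than 5 SD above the buffer-only control wells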;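 further: KCNQ2 expressed in CHO cells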
KCNQ1-KCNE1 inh: selectivity of KCNQ1 inhibitors: inhibition of human KCNQ1/KCNE1 channel; shares compounds with KCNQ1 block; KCNQ1/KCNE1 cells, FluxOR thallium flux fluorescence; inhibition, % at 10 µM; 1,600 tested, 77% active;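 active means mean percent inhibition of duplicate wells above the buffer-only control mean plus 3 SD of those controls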
Hits are given with their value; 0 = inactive; - = no result shown; + = active, no number. A selection: hits, their analogues and other compounds. The true share with any hit is near 3.7%.

SMILES	Kir21 inh	KCNK9 inh	KCNQ1 act	hERG rescue	KCNQ1 block	KCNK3 block	KCNQ1 block val	CHO Tl flux	KCNQ2 spec	KCNQ1-KCNE1 inh	others
O=c1[nH]c(=S)c2[nH]c(=S)n(-c3ccccc3)c2[nH]1	-	-	-	-	-	0	-	-	-	-
Oc1cc2ccccc2cc1-c1n[nH]c(=S)o1	0	0	0	0	7	0	0	0	0	0
CC1CCCCC1NC(=S)Nc1ccc(SC(F)F)cc1 (stereo unspecified)	0	0	0	0	7	0	65.5	0	0	39.5%
COc1ccc(C(=O)COC(=O)c2cccc(-n3cnnn3)c2)c(OC)c1	0	0	0	0	0	0	-	-	-	-
CN1CCc2ccc(NC(=O)c3ccc(C(F)(F)F)cc3)cc2C1	0	0	0	0	0	0	-	-	-	-
Fc1cccc(NC(=S)NCCc2ccccc2)c1	0	0	0	0	7	0	52.5	0	62.3%	0
Cc1ccc(NC(=O)Nc2cccnc2)cc1Cl	0	0	0	0	7	0	65.5	0	0	0
CCOC(=O)c1c(N)sc2c(OCC)c(Br)ccc12	0	0	0	0	0	0	-	-	-	-
Cc1ccc(S(=O)(=O)N2CCN(c3ncnc4scc(-c5ccc(F)cc5)c34)CC2)cc1	0	0	0	0	8	0	71.5	0	81.0%	0
CCOC(=O)C(C(=O)OCC)c1cc(Br)c2noc3c2c1C(=O)c1ccccc1-3	0	0	0	0	16	0	183	0.15	0	0
CCc1nc(SCC(=O)N2c3ccccc3Sc3ccccc32)c2ccccc2n1	0	0	0	0	0	0	-	-	-	-
CC(=O)Oc1ccc([C@@H]2COc3c(ccc4c3C=CC(C)(C)O4)C2)c(OC(C)=O)c1	0	0	0	0	7	0	136.5	0	90.3%	78.0%
Cc1cc(=O)n(CC(=O)Nc2cc(Cl)ccc2C)c(C(C)C)n1	0	0	0	0	0	0	-	-	-	-
CC(C)(C)C(=O)Nc1ccc(C(=O)COC(=O)C2=COCCO2)cc1	-	-	-	-	-	0	-	-	-	-
N#Cc1ncccc1CCc1cccc(Cl)c1	0	0	0	0	0	0	-	-	-	-
Cc1nnc(SCC(=O)Nc2cc(C(N)=O)cc(C(N)=O)c2)n1-c1ccccc1	0	0	0	0	0	0	-	-	-	-
Cn1c(SCC(=O)Nc2cc(Cl)cc(Cl)c2)nnc1-c1ccc2nonc2c1	0	0	0	0	0	0	-	-	-	-
O=C(C/C=N\OCc1ccc(Cl)cc1Cl)Nc1ccccc1	0	0	0	0	0	0	-	-	-	-
CC(=O)Nc1ccccc1OCC(=O)c1cc(C)n(Cc2cccs2)c1C	0	0	0	0	7	-9.4	110	0	99%	38%
CC(C)(C)c1ccc(NC(=O)COc2ccc(-n3ccnc3)cc2)cc1	0	0	0	0	7	0	130.0	0	74.3%	40.5%
O=C(c1cnn2c(C(F)(F)F)cc(-c3ccccc3)nc12)N1CCCCC1c1cccnc1 (stereo unspecified)	0	0	0	0	0	0	-	-	-	-
CCn1c(C)c(C)c2cc(C(=O)N3CCc4ccccc4C3)ccc21	0	0	0	0	7	0	114	0	113%	62%	KCNQ1 ephys val=0
CCOC(=O)C1(C)NC(c2cccs2)C2C(=O)N(c3ccc(C)cc3)C(=O)C21 (stereo unspecified)	0	0	0	0	0	0	-	-	-	-
O=C(Cc1cccc2ccccc12)N/N=C/c1ccc2cccc(O)c2n1	0	0	0	0	0	0	-	-	-	-
CC1CCCC(NC(=S)Nc2cccc(S(=O)(=O)N(C)C)c2)C1C (stereo unspecified)	0	0	0	0	8	0	35.0	0	0	0
SMILES	Kir21 inh	KCNK9 inh	KCNQ1 act	hERG rescue	KCNQ1 block	KCNK3 block	KCNQ1 block val	CHO Tl flux	KCNQ2 spec	KCNQ1-KCNE1 inh	others
Cc1cc(C)c(-c2cc(NC(=O)CSc3n[nH]c(N)n3)n(-c3ccccc3)n2)cc1C	0	0	0	0	7	0	78	0	89%	128%
Cc1ccc(NC(=S)Nc2ccc(Br)cc2)cc1	0	0	0	0	7	0	48.5	0	0	0
Cc1ccc(C2CN(CCC(N)=O)C(=O)CO2)cc1 (stereo unspecified)	-	-	-	-	-	0	-	-	-	-
Cc1nn(-c2ccccc2)c(N2CCCC2)c1/C=N/NC(=S)Nc1cc(C(F)(F)F)ccc1Cl	0	0	0	0	0	0	-	-	-	-
COc1cccc(NC(=O)CN(C)C(=O)C(Sc2ccccc2)c2ccccc2)c1 (stereo unspecified)	-	-	-	-	-	0	-	-	-	-
O=C(NCCCCc1ccccc1)Nc1cccc(F)c1	0	0	0	0	6	0	61.0	0	0	36.0%
CC(C)(CCl)C(=O)Nc1ccc(C(F)(F)F)cc1	0	0	0	0	6	0	56.5	0	66.3%	68.5%
c1ccc(Nc2ncnc3c2oc2ccccc23)cc1	0	0	0	0	0	0	-	-	-	-
CC(C)COC(=O)NCCOC(=O)Nc1cccc(Cl)c1	0	0	0	0	8	0	123.5	0	112.7%	91.0%	KCNQ1 ephys val=+
CC(=O)Nc1ccc2oc(-c3ccccc3Br)nc2c1	0	0	0	0	0	0	-	-	-	-
COc1ccc(CCN2C(=O)c3[nH]nc(-c4ccccc4O)c3C2c2cccc(Cl)c2)cc1 (stereo unspecified)	0	0	0	0	9	0	109.0	0	90.3%	139.5%	KCNQ1 ephys val=+
CC(=O)c1ccc(NC(=S)NC2CCCC(C)C2C)cc1 (stereo unspecified)	0	0	0	0	7	0	47.0	0	0	34.5%
N#Cc1ccc(NC(=O)Nc2ccc(Cl)cc2)cc1	0	0	0	0	6	0	0	0	0	0
O=C(NCc1nc2ccccc2[nH]1)c1ccc(Cl)c(S(=O)(=O)N2CCCC2)c1	0	0	0	0	0	0	-	-	-	-
CC(Oc1cccc(Cl)c1)C(=O)Nc1ccccc1N1CCCCC1 (stereo unspecified)	0	-7.81	0	0	9	0	115.5	0	83.7%	138.5%	KCNQ1 ephys val=0
CC1(C)CCN2CCC(C)(C)c3c(O)ccc1c32	0	0	0	0	11	0	70.0	0	62.3%	58.0%
COc1cccc(COC(=O)c2c(C)nn(-c3ccccc3)c2Cl)c1OC	0	0	0	0	7	0	114	0	116%	99%	KCNQ1 ephys val=0
